ChEMBL document CHEMBL1141070, “Synthesis and biological activity of flurbiprofen analogues as selective inhibitors of beta-amyloid(1)(-)(42) secretion” (J Med Chem, 2005)

Key:
[1] = molecular target: T1, Amyloid-beta precursor protein (Homo sapiens, UniProt P05067); conditions: at 100 µM
Target sequence in this assay (P05067 whole entry): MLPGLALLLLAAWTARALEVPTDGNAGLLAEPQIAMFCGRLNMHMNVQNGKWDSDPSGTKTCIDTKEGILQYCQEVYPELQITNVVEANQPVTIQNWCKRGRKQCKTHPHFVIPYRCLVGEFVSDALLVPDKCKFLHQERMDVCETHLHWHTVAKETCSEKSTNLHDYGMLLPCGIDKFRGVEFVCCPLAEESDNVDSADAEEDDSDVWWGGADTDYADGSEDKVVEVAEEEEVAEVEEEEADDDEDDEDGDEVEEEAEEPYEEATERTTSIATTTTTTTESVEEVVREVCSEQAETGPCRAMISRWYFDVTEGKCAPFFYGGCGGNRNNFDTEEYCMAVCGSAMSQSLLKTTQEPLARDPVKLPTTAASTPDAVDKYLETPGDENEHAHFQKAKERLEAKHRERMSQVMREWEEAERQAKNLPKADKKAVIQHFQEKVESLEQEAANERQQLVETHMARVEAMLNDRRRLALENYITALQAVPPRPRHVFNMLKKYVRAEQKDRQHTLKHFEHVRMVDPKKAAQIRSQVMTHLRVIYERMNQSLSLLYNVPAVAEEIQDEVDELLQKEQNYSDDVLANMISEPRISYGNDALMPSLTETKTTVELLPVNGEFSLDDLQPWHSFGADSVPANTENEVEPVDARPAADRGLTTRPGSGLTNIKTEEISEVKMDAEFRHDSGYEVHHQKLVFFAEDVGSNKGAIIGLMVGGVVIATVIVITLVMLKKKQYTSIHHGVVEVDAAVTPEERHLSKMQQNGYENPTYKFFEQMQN

[2] = molecular target: T2, Prostaglandin G/H synthase 1 (Rattus norvegicus) (UniProt Q63921); assay: Percent inhibition against cyclooxygenase-1 at 100 uM in rat blood
T2 sequence (whole entry): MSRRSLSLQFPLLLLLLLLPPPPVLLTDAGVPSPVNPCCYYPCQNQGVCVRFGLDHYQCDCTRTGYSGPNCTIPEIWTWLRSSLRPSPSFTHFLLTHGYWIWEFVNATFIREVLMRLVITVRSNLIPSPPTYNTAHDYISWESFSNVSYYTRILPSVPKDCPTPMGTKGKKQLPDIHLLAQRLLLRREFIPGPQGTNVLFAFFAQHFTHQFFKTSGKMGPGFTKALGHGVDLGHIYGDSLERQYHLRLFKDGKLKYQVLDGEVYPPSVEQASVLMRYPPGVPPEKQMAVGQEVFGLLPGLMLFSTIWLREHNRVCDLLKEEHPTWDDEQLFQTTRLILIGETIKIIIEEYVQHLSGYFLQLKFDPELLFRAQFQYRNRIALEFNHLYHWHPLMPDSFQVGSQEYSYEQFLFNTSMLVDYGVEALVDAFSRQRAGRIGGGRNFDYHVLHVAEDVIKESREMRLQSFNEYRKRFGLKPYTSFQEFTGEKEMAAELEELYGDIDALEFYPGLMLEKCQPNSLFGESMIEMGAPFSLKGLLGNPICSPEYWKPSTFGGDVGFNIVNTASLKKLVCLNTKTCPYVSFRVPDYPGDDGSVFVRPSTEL
How it was run: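 Fresh rat whole blood preincubated 1 h at 37 °C with compound (100 μM) or DMSO (0.3% final). Stimulated 30 min with A23187 calcium ionophore; plasma thromboxane B2 measured by radioimmunoassay.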

[3] = molecular target: T1, Amyloid-beta precursor protein; assay: Inhibitory concentration against beta-amyloid-42 (Abeta42) secretion was evaluated in human neuroglioma cells (H4-APP695NL); type: functional, cell-based
How it was run: (§1)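 H4-APP695NL human neuroglioma cells (APP695 Swedish K595N/M596L) seeded at 2 × 10^5/well and grown 24 h to confluence. Increasing compound concentrations added overnight; DMSO 1% as vehicle. Supernatant Aβ42 or Aβ40 measured by electrochemiluminescence immunoassay: biotinylated 4G8 plus C-terminus-specific rabbit antibodies, captured on streptavidin beads.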
Target sequence in this assay (P05067 18-770 limits assumed): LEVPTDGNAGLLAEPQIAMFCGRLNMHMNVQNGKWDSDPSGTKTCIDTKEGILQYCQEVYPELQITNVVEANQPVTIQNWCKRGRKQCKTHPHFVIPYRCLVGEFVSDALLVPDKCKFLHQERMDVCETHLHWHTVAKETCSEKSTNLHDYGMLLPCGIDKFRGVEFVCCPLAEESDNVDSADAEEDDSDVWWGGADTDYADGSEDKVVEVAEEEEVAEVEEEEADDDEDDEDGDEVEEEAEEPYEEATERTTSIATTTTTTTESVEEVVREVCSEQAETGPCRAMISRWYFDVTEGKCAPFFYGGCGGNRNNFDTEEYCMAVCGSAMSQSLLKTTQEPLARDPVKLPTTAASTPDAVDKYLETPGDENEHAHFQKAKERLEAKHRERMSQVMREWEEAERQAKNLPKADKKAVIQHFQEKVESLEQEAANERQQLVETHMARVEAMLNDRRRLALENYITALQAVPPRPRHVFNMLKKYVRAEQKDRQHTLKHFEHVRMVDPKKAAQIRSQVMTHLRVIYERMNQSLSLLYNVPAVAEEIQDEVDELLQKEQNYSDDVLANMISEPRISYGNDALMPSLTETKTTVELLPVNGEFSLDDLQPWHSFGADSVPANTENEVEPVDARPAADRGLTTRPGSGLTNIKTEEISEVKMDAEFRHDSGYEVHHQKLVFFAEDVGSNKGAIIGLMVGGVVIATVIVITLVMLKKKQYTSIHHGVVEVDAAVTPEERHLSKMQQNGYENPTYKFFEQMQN

[4] = Intestinal drug absorption was estimated in vitro using human colon adenocarcinoma (Caco-2) cell monolayers; type: ADME
How it was run: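 Caco-2 monolayers on polycarbonate Transwell inserts, 2 h at 37 °C. Apical and basolateral solutions analysed by LC-MS/MS (SRM). Papp = Cb·Vb/(C0·A·t).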

CYP2C19 = CYP2C19 (Homo sapiens, UniProt P33261); assay: Interaction with human cytochrome P450 isoform 2C19 expressed in baculovirus-insect cells at 100 uM; type: ADME
How it was run: (§2)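 Microsomes from baculovirus-insect cells expressing human CYP1A2, 2C9, 2C19, 2D6 or 3A4. Compound serially diluted with an NADPH-regenerating mix (16.3 μM NADP+, 0.83 mM glucose-6-phosphate, 0.83 mM MgCl2, 0.4 U/mL G6PDH). Pre-warmed 10 min at 37 °C, then isoform-specific substrate added in 0.35 M potassium phosphate pH 7.4. Fluorometric read-out; IC50 by nonlinear regression.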

[5] = Concentration ratio in cerebrospinal fluid and plasma; conditions: rat
Cytochrome P450 2C19 = Cytochrome P450 2C19 (Homo sapiens, UniProt P33261); assay: Interaction with human cytochrome P450 isoform 2C19 expressed in baculovirus-insect cells; type: ADME
How it was run: as §2

Cytochrome P450 2C9 = Cytochrome P450 2C9 (Homo sapiens, UniProt P11712); assay: Interaction with human cytochrome P450 isoform 2C9 expressed in baculovirus-insect cells; type: ADME
How it was run: as §2

[6] = In vivo steady state metabolic clearance of the compound; conditions: rat
[7] = molecular target: T1, Amyloid-beta precursor protein; assay: (§3) Concentration required to inhibit A beta 40 peptide 100 uM
Target sequence in this assay (P05067 whole entry): as the sequence (P05067 whole entry) above

Cytochrome P450 3A4 = Cytochrome P450 3A4 (Homo sapiens, UniProt P08684); assay: Interaction with human cytochrome P450 isoform 3A4 expressed in baculovirus-insect cells; type: ADME
How it was run: (§4)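 Supersome microsomes from baculovirus-insect cells expressing human CYP1A2, 2C9, 2C19, 2D6 or 3A4 were used with isoform-specific fluorogenic substrates. Compounds were serially diluted with an NADP⁺/glucose-6-phosphate regenerating system in 0.35 M potassium phosphate, pH 7.4. Plates were prewarmed 10 min at 37 °C, reactions stopped with acetonitrile/Tris, and fluorescence read. IC50 was obtained by nonlinear regression.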

Cytochrome P450 2D6 = Cytochrome P450 2D6 (Homo sapiens, UniProt P10635); assay: Interaction with human cytochrome P450 isoform 2D6 expressed in baculovirus-insect cells; type: ADME
How it was run: as §4

[8] = molecular target: T1, Amyloid-beta precursor protein; assay: as §3; remark: listed apart in the source
How it was run: as §1
Target sequence in this assay (P05067 whole entry): as above

[9] = molecular target: T3, Prostaglandin G/H synthase 1 (Rattus norvegicus, UniProt Q63921); assay: Concentration required to inhibit cyclooxygenase-1 in rat blood
T3 sequence (Q63921 whole entry): T2 sequence (whole entry)
How it was run: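 Fresh rat whole blood was preincubated 1 h at 37 °C with compound (100 μM or a concentration series; DMSO 0.3% final). It was then stimulated 30 min with the Ca²⁺ ionophore A23187. Thromboxane B2 in the plasma was measured by radioimmunoassay.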

CYP2D6 = CYP2D6 (Homo sapiens, UniProt P10635); assay: Interaction with human cytochrome P450 isoform 2D6 expressed in baculovirus-insect cells at 100 uM; type: ADME
How it was run: as §2

CYP2C9 = CYP2C9 (Homo sapiens, UniProt P11712); assay: Interaction with human cytochrome P450 isoform 2C9 expressed in baculovirus-insect cells at 100 uM; type: ADME
How it was run: as §2

CYP3A4 = CYP3A4 (Homo sapiens, UniProt P08684); assay: Interaction with human cytochrome P450 isoform 3A4 expressed in baculovirus-insect cells at 100 uM; type: ADME
How it was run: as §2

CYP1A2 = molecular target: T4, CYP1A2 (Homo sapiens, UniProt P05177); assay: Interaction with human cytochrome P450 isoform 1A2 expressed in baculovirus-insect cells at 100 uM; type: ADME
T4 sequence (P05177 whole entry): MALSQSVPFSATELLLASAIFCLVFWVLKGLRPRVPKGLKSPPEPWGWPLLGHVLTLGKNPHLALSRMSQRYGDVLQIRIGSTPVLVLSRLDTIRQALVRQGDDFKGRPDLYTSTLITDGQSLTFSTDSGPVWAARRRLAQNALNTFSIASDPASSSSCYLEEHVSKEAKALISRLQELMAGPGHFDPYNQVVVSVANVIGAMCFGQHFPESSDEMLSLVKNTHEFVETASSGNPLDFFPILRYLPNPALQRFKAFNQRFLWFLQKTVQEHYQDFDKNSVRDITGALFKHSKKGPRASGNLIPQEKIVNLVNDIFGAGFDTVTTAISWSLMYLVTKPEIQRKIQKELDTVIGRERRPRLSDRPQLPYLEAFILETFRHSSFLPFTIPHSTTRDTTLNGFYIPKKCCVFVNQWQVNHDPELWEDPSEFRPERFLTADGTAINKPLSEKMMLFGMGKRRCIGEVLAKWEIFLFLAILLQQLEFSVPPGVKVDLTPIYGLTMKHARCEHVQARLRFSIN
How it was run: as §2

Sequence of Cytochrome P450 3A4 (P08684 whole entry, canonical isoform): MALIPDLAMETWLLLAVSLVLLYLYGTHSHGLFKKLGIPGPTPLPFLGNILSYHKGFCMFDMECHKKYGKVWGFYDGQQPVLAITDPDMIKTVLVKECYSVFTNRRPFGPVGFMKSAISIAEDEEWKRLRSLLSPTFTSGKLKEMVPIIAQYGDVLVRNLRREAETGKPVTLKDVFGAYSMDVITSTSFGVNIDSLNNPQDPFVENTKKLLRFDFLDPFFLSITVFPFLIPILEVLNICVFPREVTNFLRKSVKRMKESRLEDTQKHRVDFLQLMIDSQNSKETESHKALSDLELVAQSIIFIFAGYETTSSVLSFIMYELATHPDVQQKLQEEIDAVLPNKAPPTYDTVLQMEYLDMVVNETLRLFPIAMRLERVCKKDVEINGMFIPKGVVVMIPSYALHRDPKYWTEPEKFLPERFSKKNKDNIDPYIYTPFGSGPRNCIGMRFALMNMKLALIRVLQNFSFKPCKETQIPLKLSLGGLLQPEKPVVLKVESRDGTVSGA
Sequence of Cytochrome P450 2C9 (P11712 whole entry, canonical isoform): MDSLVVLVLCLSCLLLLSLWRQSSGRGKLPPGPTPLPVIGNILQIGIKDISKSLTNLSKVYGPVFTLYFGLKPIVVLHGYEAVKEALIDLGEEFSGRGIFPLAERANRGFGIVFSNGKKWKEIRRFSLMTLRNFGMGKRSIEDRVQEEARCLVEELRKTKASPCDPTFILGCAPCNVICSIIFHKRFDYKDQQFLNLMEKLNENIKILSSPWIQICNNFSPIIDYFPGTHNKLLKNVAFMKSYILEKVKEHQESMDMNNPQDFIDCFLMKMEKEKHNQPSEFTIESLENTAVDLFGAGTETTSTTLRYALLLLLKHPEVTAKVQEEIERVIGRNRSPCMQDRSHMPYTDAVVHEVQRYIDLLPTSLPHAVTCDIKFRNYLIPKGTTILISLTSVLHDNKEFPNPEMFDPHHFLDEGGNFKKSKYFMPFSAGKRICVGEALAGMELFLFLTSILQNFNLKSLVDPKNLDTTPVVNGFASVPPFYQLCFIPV
Sequence of Cytochrome P450 2C19 (P33261 whole entry, canonical isoform): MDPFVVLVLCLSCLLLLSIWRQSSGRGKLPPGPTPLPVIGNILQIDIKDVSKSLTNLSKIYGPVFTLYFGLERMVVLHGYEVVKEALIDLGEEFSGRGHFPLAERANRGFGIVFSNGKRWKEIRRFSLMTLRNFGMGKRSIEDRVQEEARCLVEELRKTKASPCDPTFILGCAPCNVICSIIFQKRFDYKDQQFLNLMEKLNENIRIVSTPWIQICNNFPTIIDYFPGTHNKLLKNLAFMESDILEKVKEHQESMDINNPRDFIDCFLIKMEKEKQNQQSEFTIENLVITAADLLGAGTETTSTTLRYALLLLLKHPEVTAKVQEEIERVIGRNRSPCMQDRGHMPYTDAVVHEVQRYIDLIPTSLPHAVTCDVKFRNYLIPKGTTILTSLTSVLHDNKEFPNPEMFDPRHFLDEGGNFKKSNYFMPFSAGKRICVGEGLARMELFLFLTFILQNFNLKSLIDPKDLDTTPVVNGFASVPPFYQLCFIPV
Sequence of CYP2C19 (P33261 whole entry, canonical isoform): as above
Sequence of Cytochrome P450 2D6 (P10635 whole entry, canonical isoform): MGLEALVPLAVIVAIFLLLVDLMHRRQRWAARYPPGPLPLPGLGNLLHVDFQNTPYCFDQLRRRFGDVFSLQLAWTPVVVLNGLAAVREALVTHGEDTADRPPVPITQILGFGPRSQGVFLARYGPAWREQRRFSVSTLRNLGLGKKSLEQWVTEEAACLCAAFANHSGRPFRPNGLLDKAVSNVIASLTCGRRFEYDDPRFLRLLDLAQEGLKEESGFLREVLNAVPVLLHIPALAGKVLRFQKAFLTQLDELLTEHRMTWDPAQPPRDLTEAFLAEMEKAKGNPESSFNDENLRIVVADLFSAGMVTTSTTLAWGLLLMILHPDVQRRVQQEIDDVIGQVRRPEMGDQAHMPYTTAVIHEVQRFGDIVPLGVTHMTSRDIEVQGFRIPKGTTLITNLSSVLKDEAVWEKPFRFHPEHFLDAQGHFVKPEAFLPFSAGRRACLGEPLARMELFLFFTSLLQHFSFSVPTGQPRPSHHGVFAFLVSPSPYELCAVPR
Sequence of CYP3A4 (P08684 whole entry, canonical isoform): as the sequence (P08684 whole entry, canonical isoform) above
Sequence of CYP2C9 (P11712 whole entry, canonical isoform): as the sequence (P11712 whole entry, canonical isoform) above
Sequence of CYP2D6 (P10635 whole entry, canonical isoform): as the sequence (P10635 whole entry, canonical isoform) above

SMILES: CC(C(=O)O)c1ccc(-c2ccc(Cl)c(Cl)c2)c(F)c1 (stereo unspecified)
- inhibition [1]: 87%
- inhibition [2]: 78%
- IC50 [3]: 75 µM
- Papp [4]: > 5 ×10⁻⁶ cm/s
- inhibition at 100 µM (CYP2C19): > 50%

SMILES: O=C(O)C1(c2ccc(-c3ccc(-c4ccc(F)cc4)c(F)c3)c(F)c2)CC1
- Ratio [5]: 1.8%
- IC50 (Cytochrome P450 2C19): 46 µM
- inhibition [1]: 75%
- IC50 (Cytochrome P450 2C9): 7 µM
- inhibition [2]: 18%
- Clearance [6]: 8.1 mL/h
- inhibition [7]: 32%
- IC50 (Cytochrome P450 3A4): 38 µM
- IC50 [3]: 57.9 µM
- Papp [4]: < 1 ×10⁻⁶ cm/s

SMILES: CC1(C)CCC(c2ccc(-c3ccc(C4(C(=O)O)CC4)cc3F)cc2)CC1
- Ratio [5]: Below LLOQ
- IC50 (Cytochrome P450 2C19): 13 µM
- inhibition [1]: 75%
- IC50 (Cytochrome P450 2C9): 17 µM
- inhibition [2]: 17%
- Clearance [6]: 145.8 mL/h
- IC50 (Cytochrome P450 2D6): 5.3 µM
- IC50 (Cytochrome P450 3A4): 84 µM
- IC50 [3]: 46 µM
- Papp [4]: < 1 ×10⁻⁶ cm/s
- IC50 [8]: 101 µM

SMILES: CC(C(=O)O)c1ccc(-c2ccc(-c3ccc(O)cc3)cc2)c(F)c1 (stereo unspecified)
- Ratio [5]: 1.1%
- IC50 (Cytochrome P450 2C19): 58 µM
- inhibition [1]: 75%
- IC50 (Cytochrome P450 2C9): 4.7 µM
- inhibition [2]: 17%
- Clearance [6]: 85 mL/h
- IC50 (Cytochrome P450 3A4): 74 µM
- IC50 [3]: 35 µM
- Papp [4]: > 5 ×10⁻⁶ cm/s

SMILES: CC(C(=O)O)c1ccc(-c2cccc(Cl)c2)c(F)c1 (stereo unspecified)
- inhibition [1]: 58%

SMILES: CC(C(=O)O)c1ccc(-c2ccc(C(F)(F)F)cc2)c(Cl)c1 (stereo unspecified)
- inhibition [7]: 40%

SMILES: O=C(O)C1(c2ccc(-c3ccc(-c4ccc(O)cc4)cc3)c(F)c2)CC1
- IC50 (Cytochrome P450 2C19): 35 µM
- inhibition [1]: 99%
- IC50 (Cytochrome P450 2C9): 89 µM
- inhibition [2]: < 1%
- IC50 (Cytochrome P450 2D6): 21.5 µM
- IC50 [3]: 31.6 µM
- Papp [4]: > 5 ×10⁻⁶ cm/s
- IC50 [8]: 409 µM

SMILES: C[C@H](C(=O)O)c1ccc(-c2ccccc2)c(F)c1 [ESFLURBIPROFEN]
- IC50 [9]: 0.03 µM

SMILES: Cc1ccc(-c2ccc(C(C)C(=O)O)cc2F)cc1 (stereo unspecified)
- inhibition [1]: 44%

SMILES: O=C(O)C1(c2ccc(-c3csc4ccccc34)c(F)c2)CC1
- Ratio [5]: 2.6%
- inhibition [1]: 49%
- IC50 (Cytochrome P450 2C9): 19 µM
- inhibition [2]: < 1%
- Clearance [6]: 113.6 mL/h
- IC50 [3]: 96.3 µM
- Papp [4]: > 5 ×10⁻⁶ cm/s

SMILES: CC(C(N)=O)c1ccc(-c2cc(Cl)cc(Cl)c2)c(F)c1 (stereo unspecified)
- Ratio [5]: 19%
- inhibition [1]: 70%
- Clearance [6]: 193 mL/h
- IC50 [3]: 64 µM
- IC50 [8]: 12 µM

SMILES: CC(C(=O)O)c1ccc(-c2ccsc2)c(F)c1 (stereo unspecified)
- inhibition [1]: 40%

SMILES: CC(C)(C(=O)O)c1ccc(-c2ccc(C(F)(F)F)cc2)c(F)c1
- inhibition [1]: 58%
- IC50 [3]: 70.6 µM

SMILES: CC(C(=O)O)c1ccc(-c2ccc3c(c2)OCO3)c(F)c1 (stereo unspecified)
- inhibition [1]: 42%
- IC50 [3]: 210 µM

SMILES: COc1ccc(-c2ccc(C(C)C(=O)O)cc2F)cc1 (stereo unspecified)
- IC50 (Cytochrome P450 2C19): 87 µM
- inhibition [1]: 67%
- IC50 [3]: 67 µM
- Papp [4]: > 5 ×10⁻⁶ cm/s

SMILES: O=C(O)C1(c2ccc(-c3ccc(OC4CCOCC4)cc3)c(F)c2)CC1
- Ratio [5]: 1.1%
- inhibition [1]: 28%
- Clearance [6]: 70.5 mL/h

SMILES: CC(C(=O)O)c1ccc(-c2ccccc2Cl)c(F)c1 (stereo unspecified)
- inhibition [1]: 13%

SMILES: CC(C(=O)O)c1ccc(-c2ccc(Cl)cc2)c(F)c1 (stereo unspecified)
- inhibition [1]: 55%

SMILES: CC(C(=O)O)c1ccc(-c2ccc(C(F)(F)F)cc2)cc1 (stereo unspecified)
- inhibition [1]: 2%

SMILES: CC(c1ccc(-c2ccc(C(F)(F)F)cc2)c(F)c1)c1nnn[nH]1 (stereo unspecified)
- inhibition [1]: 43%
- inhibition [2]: 9%
- inhibition at 100 µM (CYP2D6): > 50%
- inhibition at 100 µM (CYP2C9): > 50%
- inhibition at 100 µM (CYP3A4): > 50%
- IC50 [3]: 114 µM
- inhibition at 100 µM (CYP2C19): > 50%
- inhibition at 100 µM (CYP1A2): > 50%

SMILES: CC(C(=O)O)c1ccc(-c2ccc(O)cc2)c(F)c1 (stereo unspecified)
- inhibition [1]: 27%

SMILES: CC(C(=O)O)c1ccc(-c2ccc(C(F)(F)F)cc2)cc1C(F)(F)F (stereo unspecified)
- inhibition [1]: 57%

SMILES: O=C(O)C1(c2ccc(-c3ccccc3)c(F)c2)CC1
- Ratio [5]: 2.3%
- inhibition [1]: 40%
- IC50 (Cytochrome P450 2C9): 83 µM
- inhibition [2]: 26%
- Clearance [6]: 9.8 mL/h
- Papp [4]: > 5 ×10⁻⁶ cm/s

SMILES: CC(C(=O)O)c1ccc(-c2ccncc2)c(F)c1 (stereo unspecified)
- inhibition [1]: 11%

SMILES: CC(c1ccc(-c2ccc(C(F)(F)F)cc2)c(F)c1)c1noc(O)n1 (stereo unspecified)
- Ratio [5]: 2.1%
- inhibition [1]: 46%
- inhibition at 100 µM (CYP2C9): > 50%
- Clearance [6]: 5.3 mL/h
- inhibition at 100 µM (CYP3A4): > 50%
- inhibition at 100 µM (CYP2C19): > 50%

SMILES: C[C@@H](C(=O)O)c1ccc(-c2ccccc2)c(F)c1 [TARENFLURBIL]
- IC50 [9]: 44 µM
- IC50 [3]: 280 µM

SMILES: CC(C(=O)O)c1ccc(-c2ccccc2C(F)(F)F)c(F)c1 (stereo unspecified)
- inhibition [1]: 25%

SMILES: CC(C(=O)NO)c1ccc(-c2ccc(C(F)(F)F)cc2)c(F)c1 (stereo unspecified)
- inhibition [1]: 31%
